≈ marks a conversion by molar mass, not a printed value.
Assays:
[1] = system: Mycobacterium marinum; assay: In vitro cytotoxicity against Mycobacterium marinum (CIP 6423) was determined; type: functional
How it was run: (§1)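 Broth microdilution in Middlebrook 7H9. Stocks were made in DMSO and filter-sterilized (0.2 μm), then serially diluted 2-fold in water. Tubes were incubated at 37°C for 10-15 days, with a drug-free control tube in each experiment. MIC (μg/mL) is the lowest concentration giving no visible turbidity.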

[2] = system: Mycolicibacterium smegmatis; assay: In vitro cytotoxicity against Mycobacterium smegmatis CIP (103599) was determined; type: functional; how it was run: as §1
[3] = system: Vero; assay: Minimal toxic dose that induced a reduction of 50% of cell growth in Vero cell line […]; type: functional, Chlorocebus sabaeus
How it was run: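 VERO monolayers in Dulbecco's modified MEM with 2% fetal calf serum were seeded at 9'10⁴ cells per well in six-well plates. Compounds, dissolved in DMSO at 10 mg/mL initially, were added after 24 h. Five days later, cells were trypsinised and counted in a Neubauer chamber. MTD50 was the concentration giving 50% growth reduction versus control.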

[4] = system: Mycobacterium gordonae; assay: In vitro cytotoxicity against Mycobacterium gordonae (CIP 6427) was determined; type: functional; how it was run: as §1
[5] = system: Mycobacterium avium; assay: In vitro cytotoxicity against Mycobacterium avium (CIP 103317) was determined; type: functional
[6] = system: Mycobacterium tuberculosis; assay: In vitro minimum inhibitory concentration against Mycobacterium tuberculosis CIP 103471 was determined; type: functional
How it was run: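 Broth microdilution in Middlebrook 7H9 with 10% ADC. DMSO stocks were filter-sterilised (0.2 μm nylon), then serially diluted 2-fold in water. Tubes were incubated at 37°C for 10-15 days alongside a drug-free control. MIC was the lowest concentration with no visible turbidity.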

[7] = system: Mycobacterium avium; assay: In vitro cytotoxicity against Mycobacterium avium (CIP 103317) was determined

Row | Compound | MIC [1] [µg/mL] | MIC [2] [µg/mL] | MTD50 [3] [µg/mL] | MIC [4] [µg/mL] | MIC [5] [µg/mL] | MIC [6] [µg/mL] | MIC [7] [µg/mL]
1 | NNC(=O)c1ccncc1 [ISONIAZID] | 16 (≈ 117 µM) | 64 (≈ 467 µM) | 32 | 32 (≈ 233 µM) | 32 (≈ 233 µM) | 0.25 (≈ 1.82 µM) | –
2 | O=C(Nc1ccc(CN2CCSCC2)cc1)c1ccc(-c2ccccc2)cc1 | > 16 | > 16 | 16 | > 16 | > 16 | > 16 | –
3 | c1ccc(-c2ccc(CNc3ccc(CN4CCSCC4)cc3)cc2)cc1 | 8 (≈ 21.4 µM) | > 16 | 8 | 8 (≈ 21.4 µM) | – | 0.5 (≈ 1.33 µM) | 4 (≈ 10.7 µM)
4 | CN(Cc1ccc(-c2ccccc2)cc1)c1ccc(CN2CCSCC2)cc1 | 8 (≈ 20.6 µM) | > 16 | 8 | > 16 | 4 (≈ 10.3 µM) | 0.5 (≈ 1.29 µM) | –
5 | CN[C@@H]1[C@H](O[C@H]2[C@H](O[C@H]3[C@H](O)[C@@H](O)[C@H](N=C(N)N)[C@@H](O)[C@@H]3N=C(N)N)O[C@@H](C)[C@]2(O)C=O)O[C@@H](CO)[C@H](O)[C@H]1O [STREPTOMYCIN] | 32 (≈ 55 µM) | 8 (≈ 13.8 µM) | >64 | 16 (≈ 27.5 µM) | 4 (≈ 6.88 µM) | 0.5 (≈ 0.86 µM) | –
6 | C[N+](C)(Cc1ccc(-c2ccccc2)cc1)c1ccc(CN2CCSCC2)cc1.[I-] | 16 | > 16 | 16 | 8 | 16 | 8 | –

— ChEMBL document CHEMBL1130838, “N-[4-(1,1'-biphenyl)methyl]-4-(4-thiomorpholinylmethyl) benzenamines as non-oxazolidinone analogues of antimycobacterial U-100480” (1998)
